From ChEMBL document CHEMBL3414570, “Small molecule binding sites on the Ras:SOS complex can be exploited for inhibition of Ras activation” (J Med Chem, 2015)
Calls of active or inactive are those of the source. The rule behind the calls is not given here.

Columns and labels:
[1] = Binding affinity to 6His-TEV-SH-HRas(1 to 166) (unknown origin)/6His-TEV-SH-SOS (unknown origin) complex by nuclear magnetic resonance analysis; design: species or system Homo sapiens
Homo sapiens [2] = organism: Homo sapiens; assay: Inhibition of Kras:GDP:SOS complex (unknown origin) at 200 uM after 2.5 hrs by HTRF method
Method in brief: (§1)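 Biotin-KRas-GDP plus SOS preincubated with compound (200 μM final during preincubation) 2.5 h ambient; streptavidin-europium in DTT-containing buffer added, 4 h. GST-Raf/anti-GST-XL665 plus GTPγS then added; final 3 nM KRas, 1 µM SOS, 1 μM GTPγS. HTRF read at 60 min; inhibition relative to DMSO (0%) and no-KRas (100%) controls.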

Homo sapiens [3] = organism: Homo sapiens; assay: Inhibition of SOS (unknown origin) at 200 uM incubated for 2.5 hrs followed by KRas-GDP addition measured after 4 hrs by HTRF method
Method in brief: as §1, with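 “SOS” for “Biotin-KRas-GDP plus SOS”, “then biotin-KRas-GDP” for “in DTT-containing buffer”, “started exchange;” for “then added;”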

[4] = target: GTPase KRas (Homo sapiens) (UniProt P01116); assay: Inhibition of biotinylated KRas-GDP (unknown origin) at 200 uM incubated for 2.5 hrs followed by SOS addition measured after 4 hrs by HTRF method
GTPase KRas (Homo sapiens), sequence (P01116 whole entry, looked up): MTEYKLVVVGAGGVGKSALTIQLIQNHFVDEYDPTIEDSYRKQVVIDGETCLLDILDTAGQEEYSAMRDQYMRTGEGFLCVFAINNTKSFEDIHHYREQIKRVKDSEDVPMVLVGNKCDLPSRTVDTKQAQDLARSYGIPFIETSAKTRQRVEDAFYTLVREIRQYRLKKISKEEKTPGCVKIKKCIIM
Method in brief: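 Biotin-KRas-GDP preincubated with compound (200 μM final during preincubation) 2.5 h ambient; streptavidin-europium then SOS added, 4 h equilibration. GST-Raf/anti-GST-XL665 premix plus GTPγS added to start exchange; final 3 nM KRas, 1 µM SOS, 1 μM GTPγS, 10 nM GST-Raf. HTRF read at 60 min (665/615 nm); inhibition relative to DMSO (0%) and no-KRas (100%) controls.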

[5] = test system: GTPase KRas (Homo sapiens), P01116 [G12V]; assay: Time dependent inhibition of KRas G12V mutant (unknown origin) assessed as SOS-mediated MANT-dGDP displacement at 200 uM by microplate reader analysis
GTPase KRas (Homo sapiens), P01116 [G12V], sequence (P01116 whole entry G12V): as the sequence (P01116 whole entry, looked up) above, with G12V counted along it
Method in brief: (§2)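 KRas (WT, G12V or G12C) preequilibrated 4 h with SOS and MANT-dGDP in HEPES/NaCl/MgCl2/Tween-20 buffer; added to compound (200 μM final). Fluorescence read kinetically (ex 350/em 450 nm) to 85 min; each well referenced to time zero and to DMSO controls.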

[6] = test system: GTPase KRas (Homo sapiens), P01116 [G12C]; assay: Time dependent inhibition of KRas G12C mutant (unknown origin) assessed as SOS-mediated MANT-dGDP displacement at 200 uM by microplate reader analysis; method in brief: as §2
GTPase KRas (Homo sapiens), P01116 [G12C], sequence (P01116 whole entry G12C): as the sequence (P01116 whole entry, looked up) above, with G12C counted along it

[7] = target: GTPase KRas (Homo sapiens) (UniProt P01116); assay: Time dependent inhibition of wild-type KRas (unknown origin) assessed as SOS-mediated MANT-dGDP displacement at 200 uM by microplate reader analysis; method in brief: as §2

## Brc1ccc(CN2CCCC2)cc1
[1]
  Kd: 1.3 mM

## CCN1C(=O)C=C(c2cc(Cl)cc(C(N)=O)c2)C1=O
Homo sapiens [2]
  inhibition: 40%
Homo sapiens [3]
  inhibition: inactive

## Nc1ccc(S(=O)(=O)N2CCCCC2=O)cc1
[1]
  Kd: 3 mM

## Brc1ccc2cc[nH]c2c1
[1]
  Kd: 6 mM

## COc1ccc(S(=O)(=O)Nc2nccs2)cc1
[1]
  Kd: 6 mM

## CCN1C(=O)C=C(c2cc(C#N)cc(C(=O)O)c2)C1=O
Homo sapiens [2]
  inhibition: inactive
[4]
  inhibition: inactive
Homo sapiens [3]
  inhibition: inactive

## OC1(c2ccc(Br)cc2)CCNCC1
[1]
  Kd: 1.7 mM

## CCN1C(=O)C=C(c2cccc(C(N)=O)c2)C1=O
Homo sapiens [2]
  inhibition: inactive
[5]
  inhibition: Active
[6]
  inhibition: Active
[4]
  inhibition: inactive
Homo sapiens [3]
  inhibition: inactive
[7]
  inhibition: Active

## O=C1C=CC(=O)N1C1CCS(=O)(=O)C1 (stereo not drawn)
Homo sapiens [2]
  inhibition: 40%
Homo sapiens [3]
  inhibition: inactive

## Nc1ccc(S(=O)(=O)NC(=O)C2CC2)cc1
[1]
  Kd: 6 mM

## CCN1C(=O)C=C(c2cccc(CN)c2)C1=O
Homo sapiens [2]
  inhibition: inactive
[4]
  inhibition: inactive
Homo sapiens [3]
  inhibition: inactive

## CSc1nc(-c2c(C)cccc2C)nc(N2CCNCC2)n1
[1]
  Kd: 1.6 mM
